Screening results: PubChem BioAssay, Sanford-Burnham Center for Chemical Genomics
Only some compounds are listed: those with a hit (about 2.3% of all), similar ones and a draw of the others.
DNMT1 inh: inhibitors of human DNMT1. inhibition (reported as % activation of signal), % at 10 µM. DNMT1 molecular beacon, Hinp1I cleavage, fluorescence. hit rate 0.83% among 360,000. AID 588458. P26358; in the data active = inhibition above about 50%
Scp-1 inhibitor: Scp-1 (human) phosphatase inhibition; Q9GZU7; Recombinant Scp1, phosphopeptide, malachite green phosphate absorbance; inhibition, % at 20 µM; hit rate 0.88% among 340,000; AID 493091;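 active = inhibition above about 50% at 20 µM, limit read from the data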;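 note: plate controls were DMSO wells with enzyme for no effect and wells lacking enzyme for full effect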
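Test system – truncated SCP-1 phosphatase (76-261aa) · Reagent – Phosphorylated 17-residue peptide substrate · Incubation – 45 min room-temperature reaction, 5 min colour, 30 min stabiliser · Detection – colorimetric phosphate reagent with accelerator and stabiliser, absorbance at 630 nm · Measure – % inhibition at 20 µM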
LMPTP inh: blocks human LMPTP phosphatase | inhibition, % at 20 µM | recombinant LMPTP-A, OMFP fluorogenic substrate, fluorescence intensity | P24666 | AID 651560 | hit rate 0.22% among 360,000;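 active = compounds that cut the enzyme signal by at least half of the control window in the single-dose screen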;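 note: plate controls were DMSO wells with enzyme plus substrate for no effect and substrate without enzyme for full effect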
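Test system: LMPTP-A phosphatase enzyme. Amount: LMPTP-A at 0.625 nM final in the reaction. Reagent: OMFP substrate, 400 µM final. Times: 50 min at room temperature. Signal: endpoint fluorescence intensity from OMFP dephosphorylation. Read-out basis: % inhibition. Benchmarks: no-enzyme and uninhibited controls.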
SUMO1-SIM PPI: modulators of human SUMO1-mediated protein-protein interactions; AID 602429; inhibition, % at 20 µM; SUMO1 binding to a labelled peptide, TR-FRET, 1 h; hit rate 0.33% among 360,000; P63165; in the data active = inhibition above about 37%
STEP block: inhibitors of human striatal-enriched phosphatase STEP; hit rate 0.25% among 360,000; inhibition, % at 20 µM; P54829; recombinant STEP, OMFP fluorogenic substrate, fluorescence;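 active = inhibition at 20 µM, scaled per plate between control wells, above about 37%, limit read from the data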;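 note: 0% = DMSO with enzyme and substrate and 100% = substrate only without enzyme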
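Assay system: isolated STEP enzyme. Buffer or medium: pH 6.0 Bis-Tris with DTT and Tween 20. Also added: fluorogenic phosphatase substrate OMFP at 25 µM final. Dosing: 20 µM, 1% DMSO. Timing: 20 min reaction, room temperature, in the dark. Measured by: fluorescence intensity, excitation 480 nm, emission 540 nm. Evaluation: normalized % inhibition.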
NadD block: inhibitors of Staphylococcus aureus NadD; purified NadD enzyme, colorimetric absorbance read-out; inhibition, % at 20 µM; hit rate 0.78% among 360,000; AID 602399; in the data active = inhibition above about 26%
DNMT1 inh conf: confirmation of human DNMT1 inhibitors. shares compounds with DNMT1 inh. DNMT1 molecular beacon HinP1I cleavage, fluorescence. inhibition, % at 10 µM. hit rate 8% among 2,300. AID 602385;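 active = average inhibition of at least 30% in the single-concentration confirmation test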
DNMT1 interf: counter-screen for DNMT1 inhibitors: spectral interference | shares compounds with DNMT1 inh | DNMT1 molecular beacon spectral interference counterscreen, fluorescence 485/520 | activation (fluorescence interference), % at 10 µM | hit rate 1% among 2,300;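 active = activation of at least 30% at 10 µM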;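 note: DNMT1 catalytic domain with a HinP1I cleavage step and a FAM/dabcyl DNA beacon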
* hit, by the source's call; . = no result given.

SMILES	DNMT1 inh	Scp-1 inhibitor	LMPTP inh	SUMO1-SIM PPI	STEP block	NadD block	DNMT1 inh conf	DNMT1 interf
Cc1cc(C)n2c(Br)c(CSc3nc4ccccc4o3)nc2n1	59*	23	6	10	4	5	15	7
COc1ccc(N2CCN(C(CNC(=O)C(=O)NCCc3c[nH]c4ccccc34)c3ccco3)CC2)cc1 (configuration not stated)	78*	-8	0	1	-3	-1	-1	-1
O=C(C[n+]1cccc2ccccc21)c1ccc(NC(=O)c2ccccc2)cc1	-2	1	1	-22	-2	6	.	.
CCC1(CC)C(=O)Nc2ccccc21	75*	-4	1	2	-2	11	1	0
O=C1NC(=O)C2(N1)C(=O)c1cccc3cccc2c13 (configuration not stated)	92*	.	-3	-16	-1	-2	49*	70*
Cc1cc2oc(=O)cc(CN3CCN(C/C=C/c4ccccc4)CC3)c2cc1O	-10	.	1	-6	1	6	.	.
O=C(NCc1ccco1)c1ccc([N+](=O)[O-])o1	67*	59*	9	-23	-2	0	3	3
COc1cc2c(cc1OC)C(C)N(C(=O)C1=NN(c3cccc(C)c3)C(=O)CC1)CC2 (configuration not stated)	-7	-11	-1	-2	-3	3	.	.
Cc1ccc(/C=C2/C(=O)c3ccc(C(=O)O)cc3C2=O)o1	74*	41	3	5	7	-5	3	-3
O=Cc1ccc(-c2cc(Cl)ccc2Cl)[nH]1	0	-1	1	-11	-1	1	.	.
COc1ccccc1NC(=O)CN1C(=O)COc2ccc(C)cc21	-6	-10	0	1	2	-3	.	.
O=C(CC1C[C@H](C(=O)N2CCCCC2)[C@@]2(CCc3ccccc3)c3[nH]c4ccccc4c3CCN2C1=O)NCCC1=CCCCC1 (some centres not stated)	60*	4	2	2	11	18	4	7
CSc1nc(C)cc(OCCNS(=O)(=O)c2cc(C)ccc2C)n1	67*	-2	0	1	-14	-5	0	6
CC1(C)C[C@H](O)[C@]2(CO)[C@H](O)C[C@]3(C)C(=CCC4[C@@]5(C)CC[C@H](O)C(C)(C)C5CC[C@]43C)[C@@H]2C1 (some centres not stated)	71*	-3	0	3	0	5	2	-5
COC(=O)[C@@]12CCCCN1[C@H](c1ccc(SC3CCCCC3)c(OC)c1)[C@@H]1C(=O)N(C)C(=O)[C@@H]12	-7	-11	2	4	3	2	.	.
Nc1c(C(=O)NCc2ccccc2)nnn1Cc1ccc(F)cc1	50*	-16	1	4	4	4	4	6
CCOC(=O)c1c(C)[nH]c(C(=O)OCC(=O)Nc2cc(C)ccc2OC)c1C	62*	-4	-1	-3	3	-2	2	1
CC(Nc1nc(-c2ccc(F)cc2)cs1)c1nc2cc(Cl)c(Cl)cc2n1CCCO (configuration not stated)	-22	-3	2	12	2	19	.	.
Cc1ccc(OCCn2ncc3ccccc3c2=O)c(C)c1	51*	-13	0	2	-1	-9	5	7
COc1ccc(/C=N/NC(=O)c2cccc([N+](=O)[O-])c2)c2ccccc12	51*	-4	-1	3	3	3	0	-3
NNC(=O)c1[nH]c(-c2ccccc2)cc1-c1ccccc1	68*	2	2	-2	1	6	4	5
Cc1cc(C)cc(NC(=O)Cn2nnc(C(=O)NCCc3ccccc3)c2N)c1	67*	-1	41	6	0	-2	1	-1
